The text below walks through data of ChEMBL document CHEMBL1121947 (J Med Chem, 1982).

Bounds are passed on as bounds.

The target of one series is GABA transporter (Rattus norvegicus, UniProt P31647+P23978+P31646+P48056). The series can be described thus: Inhibition of high affinity neuronal GABA uptake by synaptosomes of rat brain membrane. The format is functional, subcellular.
A short description of series [1]: pKA value was determined; Experiment 2. The format is physicochemical.
Series [2] can be described thus: pKA value was determined; Experiment 1. The format is physicochemical.
Series [3] addresses GABA-A receptor; anion channel. The series can be described thus: Inhibition of [3H]GABA binding to Gamma-aminobutyric acid receptor of rat brain synaptosomal membranes. The format is cell membranes, Membrane. In short, it runs like this: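 Rat brain synaptic membranes (0.8–1.2 mg protein) were incubated in triplicate for 5 min at 4 °C in 0.05 M Tris-citrate pH 7.1 with 5 nM [3H]GABA, plus 1 mM GABA or 100 µM test agent. Protein was measured by Lowry.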

Regarding `O=C(O)[C@H]1CNCC[C@@H]1O`, the IC50 is 203 µM on GABA transporter and more than 100 µM in series [3]. The pKa in series [1] was found to be 9.4; in series [2], 3.1.

Regarding `O=C(O)C1CCCNC1` (configuration not stated) [NIPECOTIC ACID], the results for the pKa in series [1] and in series [2] were 10.3 and 3.9, respectively. In series [3], this compound registered a half-inhibitory concentration (IC50) of more than 100 µM.

As for `O=C(O)[C@@H]1CCNC[C@@H]1O`, the half-maximal inhibitory concentration (IC50) is more than 300 µM at GABA transporter and 12 µM in series [3]. For the same compound, the results for the pKa in series [1] and in series [2] were 10 and 3.7, respectively.

For the compound `CC(=O)N[C@@H]1CNC[C@H](C(=O)O)C1`, the values for the IC50 (against GABA transporter; in series [3]) were 240 µM and more than 100 µM, respectively. Also, the pKa worked out at 8.6 in series [1] and 3 in series [2].

In the case of `CC(=O)N[C@@H]1CCNC[C@@H]1C(=O)O`, the IC50 is more than 300 µM against GABA transporter and more than 100 µM in series [3]. The pKa came out at 9.7 in series [1] and 3.2 in series [2].

Take `O=C(O)[C@@H]1CCNC[C@H]1O`: the half-maximal inhibitory concentration (IC50) is more than 300 µM against GABA transporter and 43 µM in series [3]. Moreover, the pKa in series [1] came out at 9.3; in series [2], 3.6.

As to `O=C(O)[C@H]1CNC[C@@H](O)C1`, the IC50 on GABA transporter was 173 µM; in series [3], more than 100 µM. For the same compound, the figures for the pKa in series [1] and in series [2] were 8.9 and 3.5, respectively.

Turning to `O=C(O)[C@H]1CNCC[C@H]1O`, the IC50 at GABA transporter is 11 µM; in series [3], more than 100 µM. The pKa in series [1] came to 10; in series [2] it was 3.4.

For `NCCCC(=O)O` [GAMMA-AMINOBUTYRIC ACID], the pKa in series [1] came to 10.7; in series [2], 4.

Turning to `O=C(O)C1CCNCC1` [ISONIPECOTIC ACID], the IC50 was more than 300 µM against GABA transporter and 0.33 µM in series [3]. Further, the pKa in series [1] was found to be 10.5; in series [2] it was 3.8.

What is called IC50 is the concentration at which inhibition is half-maximal. A high value points to weaker potency in that assay. In general, pKa refers to the negative logarithm of the acid dissociation constant. A low value points to a group that gives up its proton readily.
